# According to ChEMBL document CHEMBL1641482, “Synthetic analogs of daidzein, having more potent osteoblast stimulating effect” (2011):
# Activity calls are given as the source filed them. The calls are words filed in the database; no cut-off is given here.
# Assays:
# Rattus norvegicus [1] = assay: Estrogenic activity in ovariectomized Sprague-Dawley rat assessed as effect on uterine weight at 3 mg/kg, po qd for 3 days (reference value: 35.0 +/- 0.6); assay type: functional
# Rattus norvegicus [2] = assay: Antiestrogenic activity in ovariectomized Sprague-Dawley rat assessed as inhibition of 17beta estradiol-induced increase in uterine weight at 3 mg/kg, po qd for 3 days; assay type: functional
# Osteoblast [3] = assay: Induction of osteogenesis in Sprague-Dawley rat calvarial osteoblasts assessed as increase in osteoblast differentiation-associated ALP level at 1 pM to 10 nM after 48 hrs; assay type: functional, cell-based
# In short: (§1)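 Primary rat calvarial osteoblasts were seeded at 2 × 10³ cells per well and exposed to compounds from 1.0 pM to 10.0 nM for 48 h. Daidzein served as the positive control. ALP activity was read spectrophotometrically at 405 nm. Data are mean SD, n = 6, compared with vehicle-treated cells.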
# Osteoblast [4] = assay: Induction of osteogenesis in Sprague-Dawley rat calvarial osteoblasts assessed as increase in osteoblast differentiation-associated ALP level at 1 pM after 48 hrs; assay type: functional, cell-based; in short: as §1
# Osteoblast [5] = assay: Induction of osteogenesis in Sprague-Dawley rat calvarial osteoblasts assessed as increase in osteoblast differentiation-associated ALP level at 1 uM after 48 hrs; assay type: functional, cell-based
# Osteoblast [6] = assay: Ratio of compound to daidzein for induction of osteogenesis in Sprague-Dawley rat calvarial osteoblasts; assay type: functional
# Osteoblast [7] = assay: Induction of mineralization in Sprague-Dawley rat calvarial osteoblasts assessed as increase of mineralized nodules formation at 10 nM after 7 days by alizarin red staining; assay type: functional, cell-based
# In short: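 Primary rat calvarial osteoblasts were seeded at 2 × 10³ cells per well and exposed to 10.0 nM compound for seven days. Cells were fixed and stained with alizarin red-S, and the dye was extracted and measured colorimetrically by OD. Data are mean SD, n = 4, versus vehicle.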
# Rattus norvegicus [8] = assay: Estrogenic activity in ovariectomized Sprague-Dawley rat assessed as effect on uterine weight at 10 mg/kg, po qd for 3 days (reference value: 35.0 +/- 0.6); assay type: functional
# Rattus norvegicus [9] = assay: Antiestrogenic activity in ovariectomized Sprague-Dawley rat assessed as inhibition of 17beta estradiol-induced increase in uterine weight at 10 mg/kg, po qd for 3 days; assay type: functional
# Osteoblast [10] = assay: Induction of osteocalcin mRNA expression in Sprague-Dawley rat calvarial osteoblasts at 10 nM after 24 hrs by RT-PCR analysis relative to control; assay type: functional
# In short: (§2)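 Osteoblasts were cultured with or without 10 nM compound for 24 h. Osteocalcin and BMP-2 transcripts were quantified by real-time RT-PCR (qPCR) against vehicle control. Data are mean SEM, n = 4.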
# Osteoblast [11] = assay: Induction of BMP-2 mRNA expression in Sprague-Dawley rat calvarial osteoblasts at 10 nM after 24 hrs by RT-PCR analysis relative to control; assay type: functional; in short: as §2
# Bone marrow cell = assay: Induction of mineralization in rat bone marrow cell assessed as increase of mineralized nodules formation at 10 nM after 18 days by alizarin red staining
# Rattus norvegicus [12] = assay: Estrogenic activity in ovariectomized Sprague-Dawley rat assessed as effect on uterine weight at 0.01 mg/kg, po qd for 3 days (reference value: 35.0 +/- 0.6); assay type: functional
structure (smiles),measurement,setting,value
O=C(c1ccc(OCCN2CCCCC2)cc1)c1c(-c2ccc(O)cc2)sc2cc(O)ccc12 [RALOXIFENE],Activity,Rattus norvegicus [1],42.3 mg
same,Activity,Rattus norvegicus [2],67 mg
COc1ccc(-c2coc3cc(OCCN4CCCC4)ccc3c2=O)cc1,Activity,Osteoblast [3],Active
same,Activity,Osteoblast [4],inactive
same,Activity,Osteoblast [5],Active
same,Ratio,Osteoblast [6],100
same,Activity,Osteoblast [7],Active
same,Activity,Rattus norvegicus [8],31.3 mg
same,Activity,Rattus norvegicus [9],59.3 mg
CCN(CC)CCOc1ccc2c(=O)c(-c3ccc(OC)cc3)coc2c1,Activity,Osteoblast [3],Active
same,Activity,Osteoblast [4],inactive
same,Activity,Osteoblast [5],Active
same,Ratio,Osteoblast [6],100
same,Activity,Osteoblast [7],Active
same,fold change (FC),Osteoblast [10],10
same,fold change (FC),Osteoblast [11],6
same,Activity,Rattus norvegicus [8],28 mg
same,Activity,Rattus norvegicus [9],63 mg
same,Activity,Bone marrow cell,Active
COc1ccc2c(=O)c(-c3ccc(OCCBr)cc3)coc2c1,Activity,Osteoblast [3],Active
same,Activity,Osteoblast [4],inactive
same,Activity,Osteoblast [5],Active
same,Ratio,Osteoblast [6],100
COc1ccc2c(=O)c(-c3ccc(OCC(C)C)cc3)coc2c1,Activity,Osteoblast [3],Active
same,Activity,Osteoblast [4],inactive
same,Activity,Osteoblast [5],Active
same,Ratio,Osteoblast [6],100
C#C[C@]1(O)CC[C@H]2[C@@H]3CCc4cc(O)ccc4[C@H]3CC[C@@]21C [ETHINYL ESTRADIOL],Activity,Rattus norvegicus [12],82.3 mg
CCN(CC)CCOc1ccc(-c2coc3cc(OCCN(CC)CC)ccc3c2=O)cc1,Activity,Osteoblast [3],Active
same,Activity,Osteoblast [4],inactive
same,Activity,Osteoblast [5],Active
same,Ratio,Osteoblast [6],100
same,Activity,Osteoblast [7],Active
same,Activity,Rattus norvegicus [8],31.3 mg
same,Activity,Rattus norvegicus [9],57.3 mg
same,Activity,Bone marrow cell,Active
